Source: PubChem BioAssay
T cruzi inh: blocks replication of Trypanosoma cruzi; T. cruzi beta-gal in NIH3T3, luminescence, 90 h; inhibition, % (concentration not given with the values); hit rate 1.4% among 300,000;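 active = mean inhibition across valid replicates above about 55%, limit read from the data; inconclusive = mean below that limit but half or more replicates reach it; inactive = mean below it, under half of replicates reach it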;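 also: signal also drops with host cell toxicity which is not excluded here; 0% = plate median of DMSO wells and 100% = zero luminescence signal; higher percent means less beta-gal luminescence so fewer parasites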
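System: mouse NIH/3T3 fibroblasts infected with β-gal-expressing T. cruzi Tulahuen C4 / Input: NIH/3T3 cells, 5,000 per well / Buffer or medium: Low-serum DMEM with 2% FBS / Probe or stimulus: 5000 reporter trypomastigotes per well / Schedule: ≥90 h infection period, 3 h prior cell attachment / Measured by: GalScreen luminescence, 60 min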
CSC inhib: blocks cancer stem cells; cancer stem cell-like cells viability, luminescence; AID 2717; hit rate 1.1% among 300,000; inhibition, % at 7.5 µM; in the data active = inhibition above about 75%; inconclusive = no clear call, values can overlap the other calls; tested in HMLE shEcad cells
PfHsp90 yeast 2: growth inhibition of yeast expressing Plasmodium Hsp90; S. cerevisiae expressing PfHsp90, BacTiter-Glo ATP, 48 h; yeast lacking PDR1 and PDR3 efflux regulators; inhibition, % at 9.4 µM; hit rate 0.32% among 310,000;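 active = every replicate shows inhibition above about 80%, whatever the replicate mean, limit read from the data; inconclusive = mean inhibition reaches the set limit but some replicate falls short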;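 also: 0% = DMSO neutral controls and 100% = 20 µM radicicol positive controls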
HIF act: HIF pathway transcriptional activation. AID 1910. U2OS HRE-luciferase reporter, luminescence; normalized: DMSO 0%, desferrioxamine 100%. hit rate 0.32% among 300,000. activation, % at 7.5 µM (by protocol);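 active = mean activation of at least 10% of the iron chelator positive control signal, with at least half of replicates also reaching 10%; inconclusive = mean and replicate majority disagree about reaching 10%; inactive = mean and most replicates under 10%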
SKKanGAS inh: SKKanGAS growth inhibition; S. pyogenes SKKanGAS, kanamycin growth, BacTiter-Glo, 6 h; hit rate 1.3% among 300,000; inhibition, % at 7.5 µM;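 active = mean replicate score, as percent of positive control median, at least 50; inconclusive = mean below 50 but one replicate at or above 50; inactive = mean and every replicate below 50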;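 also: strain carries kanamycin resistance gene driven by streptokinase promoter and grows in 40 µg/ml kanamycin; loss of luminescence reflects streptokinase promoter inhibition or plain growth inhibition; 0% = median of DMSO wells and 100% = positive control at its reference dose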
Beta apoptosis: blocks beta cell apoptosis. hit rate 0.8% among 300,000. INS-1E cytokine-induced death, ATP luminescence, 48 h; percent of positive-control rescue, neutral wells zero. AID 435005. protection from apoptosis, % (no concentration beside the values);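 active = Every replicate reaches about 75%, or at least half do and their mean reaches it too, limit read from the data; inconclusive = At least half of replicates reach the limit but their mean does not; inactive = Under half of replicates reach the limit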;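 also: 0% = cytokine-treated negative control wells and 100% = positive control rescue; higher means more ATP so stronger rescue from cytokine killing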
An asterisk follows results filed as active. An excerpt weighted towards active compounds, which were near 3.6% of everything screened.

For COc1ccc(OC)c(NC(=O)C2CC2c2ccccc2)c1 (centres undefined) the results were T cruzi inh 1, CSC inhib 2, PfHsp90 yeast 2 -55, HIF act -9, SKKanGAS inh -1 and Beta apoptosis -1.
For O=C1c2cccc(OCC(=O)N3CCCc4ccccc43)c2CCN1Cc1ccc(Br)cc1 the results were T cruzi inh 33, CSC inhib 52, PfHsp90 yeast 2 -37, HIF act 0, SKKanGAS inh 24 and Beta apoptosis 7.
For CCN(CC)c1ccc(/C=N/NC(=O)c2cccc(N3CCCC3=O)c2)cc1 the results were T cruzi inh 5, CSC inhib 18, PfHsp90 yeast 2 13, HIF act 0 and Beta apoptosis 5.
`O=C(O)CCn1cc(/C=C\C(=O)c2ccc(Cl)cc2)c(-c2cccc(Br)c2)n1` gave T cruzi inh -5, CSC inhib 55, PfHsp90 yeast 2 -34, HIF act 0, SKKanGAS inh 79* and Beta apoptosis -12.
`Cc1ccc(CN2C3=NCCCN3c3ccccc32)cc1` gave CSC inhib -1, PfHsp90 yeast 2 1 and Beta apoptosis 2.
`Cc1ccc(Sc2cc(C(=O)NCCCN(C)C)c3ccccc3n2)cc1` gave T cruzi inh 56*, CSC inhib 3, PfHsp90 yeast 2 12, HIF act -17, SKKanGAS inh 4 and Beta apoptosis -2.
`CC(C)NC(=O)N(C)C[C@H]1Oc2ccc(NS(=O)(=O)c3ccccc3)cc2C(=O)N([C@H](C)CO)C[C@H]1C` gave CSC inhib -14, PfHsp90 yeast 2 15 and Beta apoptosis 3.
Screening Cc1cc2nc(N3C(=O)CNC3=S)sc2cc1C returned T cruzi inh 0, CSC inhib 42, PfHsp90 yeast 2 11, HIF act 0, SKKanGAS inh 85* and Beta apoptosis 20.
Screening COc1cc(NC(=O)c2cc(C)on2)cc(C(=O)Nc2cccc(C(F)(F)F)c2)c1 returned T cruzi inh 17, CSC inhib 88*, PfHsp90 yeast 2 30, HIF act 0, SKKanGAS inh 10 and Beta apoptosis 38.
For COc1cccc(-c2nn(C)c3sc(C(=O)Nc4ccc5c(c4)OCCO5)cc23)c1 the results were T cruzi inh 36, CSC inhib 40, PfHsp90 yeast 2 -9, HIF act 3, SKKanGAS inh 59* and Beta apoptosis 25.
`CC(C)c1nc2c(s1)CCc1onc(-c3cccc([N+](=O)[O-])c3)c1-2` gave T cruzi inh -10, CSC inhib 48, PfHsp90 yeast 2 -8, HIF act 0, SKKanGAS inh -6 and Beta apoptosis 5.
`Cc1ccsc1C(=O)OCC(=O)NCc1ccc(Cl)cc1` gave CSC inhib -11, PfHsp90 yeast 2 -32 and Beta apoptosis -1.
`Cc1cc(C)c2c(c1)CC(C)(C)CC2=O` gave PfHsp90 yeast 2 15.
`Cc1c(NC(=O)C(C)Oc2cccc(F)c2)c(=O)n(-c2ccccc2)n1C` (centres undefined) gave CSC inhib 10, PfHsp90 yeast 2 10 and Beta apoptosis -1.
COc1ccc(/C=N\NC(=S)SCN2C(=O)C3CCC(C)(C2=O)C3(C)C)cc1 (centres undefined) was read as T cruzi inh -13, CSC inhib 12, PfHsp90 yeast 2 -41, HIF act 0, SKKanGAS inh 4 and Beta apoptosis 1.
For CCn1c(C)nc2cc(C(=O)OC(C(F)(F)C(F)F)C(F)(F)C(F)F)ccc21 the results were T cruzi inh 21, CSC inhib 37, PfHsp90 yeast 2 -7, SKKanGAS inh -15 and Beta apoptosis 104*.
Screening COc1ccc2[nH]c(CN3CCN(CC=C(C)C)C(CCO)C3)c(C)c2c1 (centres undefined) returned T cruzi inh 41, CSC inhib 14, PfHsp90 yeast 2 8, HIF act -4, SKKanGAS inh -1 and Beta apoptosis -4.
Screening CCOC(=O)c1c(NC(C)=O)sc2c(OCCN(CC)CC)c(Br)ccc12 returned T cruzi inh 58*, CSC inhib 28, PfHsp90 yeast 2 -16, HIF act -7, SKKanGAS inh 14 and Beta apoptosis 56.
CCN(CC)c1ccc(S(=O)(=O)Nc2cc(Cl)ccc2Cl)cc1NC(=S)NC(=O)C1CCCC1 was read as T cruzi inh 18, CSC inhib 100*, PfHsp90 yeast 2 -15, HIF act 0 and SKKanGAS inh 42.
O=C(CC(Sc1ccc(Br)cc1)C(=O)O)c1ccc(F)cc1 (centres undefined) was read as T cruzi inh 73*, PfHsp90 yeast 2 -13, HIF act -8 and SKKanGAS inh -5.
For COC(=O)c1c(-c2ccc(N(C)C)cc2)sc2ccc(OC)cc12 the results were CSC inhib 106*, PfHsp90 yeast 2 -10 and Beta apoptosis 7.
Screening Cc1ccc2c(c1)cc(C(=O)NCc1ccccc1)n2C returned T cruzi inh -7, CSC inhib 15, PfHsp90 yeast 2 0, HIF act 23*, SKKanGAS inh -4 and Beta apoptosis -5.
`CC(=O)C1=NN(c2ccccc2)C(c2cccs2)N1c1ccc(N(C)C)cc1` (centres undefined) gave T cruzi inh 55*, CSC inhib 2, PfHsp90 yeast 2 19, HIF act 0, SKKanGAS inh -1 and Beta apoptosis 103*.
For Cn1cc(S(=O)(=O)NC[C@H]2O[C@@H](n3ccc(=O)[nH]c3=O)[C@H](O)[C@@H]2O)cn1 the results were PfHsp90 yeast 2 -6.
`CCOC(=O)c1sc(NC(=O)c2ccccc2C(=O)O)c(C(=O)OCC)c1C` gave T cruzi inh -6, CSC inhib -1, PfHsp90 yeast 2 12, HIF act 0, SKKanGAS inh 1 and Beta apoptosis 4.
Screening Nc1c(C(=O)Nc2ccc(F)cc2)sc(=S)n1-c1ccccc1F returned T cruzi inh 20, CSC inhib 0, HIF act 2, SKKanGAS inh -1 and Beta apoptosis -11.
CC(C)(C)OC(=O)N(CCc1ccccc1)Cc1ccccc1OCc1cccc(NC(=O)C2CCCC2)c1 was read as PfHsp90 yeast 2 3.
CC(C)Cc1nnc(NC(=O)CCC(=O)N2CCN(c3ccc(Cl)cc3)CC2)s1 was read as T cruzi inh 5, CSC inhib -7, PfHsp90 yeast 2 -23, HIF act 0, SKKanGAS inh -8 and Beta apoptosis -2.
For CCCN1CCC(N(CCc2ccccc2)Cc2ccccc2)CC1 the results were T cruzi inh 2, CSC inhib 23, PfHsp90 yeast 2 14, HIF act 1, SKKanGAS inh -9 and Beta apoptosis 8.
